# Test results: ChEMBL document CHEMBL1131436, “Repaglinide and related hypoglycemic benzoic acid derivatives” (1998)
# Experiments:
# Rattus norvegicus [1] = assay: Maximum % decrease of blood glucose (deltaBG) was observed within 4 hour after administration orally at 0.1 mg/kg dose to fasted adult female rats versus a control group; assay type: functional; conditions: route oral
# Outline: (§1)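 Female Wistar rats (Chbb THOM, SPF, 200-220 g), fasted 24 h, dosed orally by gavage as suspension in 1.5% Tylose methylcellulose (10 mL/kg). Whole blood from retrobulbar plexus under light halothane, deproteinized with 0.33 M HClO4; glucose by hexokinase/G6PDH, hourly up to 4 h. % decrease vs control group (N = 7), Student's t-test, P ≤ 0.05.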
# Rattus norvegicus [2] = assay: Maximum % decrease of blood glucose (deltaBG) was observed within 4 hour after administration orally at 0.5 mg/kg dose to fasted adult female rats versus a control group; assay type: functional; conditions: route oral; outline: as §1
# Rattus norvegicus [3] = assay: Half-maximal effective dose was measured on rat blood glucose after administrating at 4 hr; assay type: functional
# Outline: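 Adult fasted female Wistar rats (Chbb THOM, SPF, 200-220 g), food withdrawn 24 h; oral gavage of suspension in 1.5% Tylose (methylcellulose), 10 mL/kg. Retrobulbar blood under light halothane; glucose by hexokinase/G6PDH after HClO4 deproteinization, hourly to 4 h. ED50 from fit of glucose vs dose, y = b + [a × k/(k + x^nH)], Hill coefficient nH.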
# Rattus norvegicus [4] = assay: Maximum % decrease of blood glucose (deltaBG) was observed within 4 hour after administration orally at 0.01 mg/kg dose to fasted adult female rats versus a control group; assay type: functional; conditions: route oral; outline: as §1
# Rattus norvegicus [5] = assay: Maximum % decrease of blood glucose (deltaBG) was observed within 0.5 hour after administration orally at 0.1 mg/kg dose to fasted adult female rats versus a control group; assay type: functional; conditions: route oral
# Rattus norvegicus [6] = assay: Maximum % decrease of blood glucose (deltaBG) was observed within 1 hour after administration orally at 0.1 mg/kg dose to fasted adult female rats versus a control group; assay type: functional; conditions: route oral; outline: as §1
# Rattus norvegicus [7] = assay: Maximum % decrease of blood glucose (deltaBG) was observed within 2 hour after administration orally at 0.1 mg/kg dose to fasted adult female rats versus a control group; assay type: functional; conditions: route oral; outline: as §1
# Rattus norvegicus [8] = assay: Maximum % decrease of blood glucose (deltaBG) was observed within 3 hour after administration orally at 0.1 mg/kg dose to fasted adult female rats versus a control group; assay type: functional; conditions: route oral; outline: as §1
# Rattus norvegicus [9] = assay: Maximum % decrease of blood glucose (deltaBG) was observed within 4 hour after administration orally at 0.3 mg/kg dose to fasted adult female rats versus a control group; assay type: functional; conditions: route oral; outline: as §1
# Rattus norvegicus [10] = assay: Maximum % decrease of blood glucose (deltaBG) was observed within 4 hour after administration orally at 25 mg/kg dose to fasted adult female rats versus a control group; NS =' not significant'; assay type: functional, organism-based; set-up: dose 25 mg/kg; outline: as §1
# Rattus norvegicus [11] = assay: Maximum % decrease of blood glucose (deltaBG) was observed within 4 hour after administration orally at 1 mg/kg dose to fasted adult female rats versus a control group; NS =' not significant'; assay type: functional, organism-based; set-up: dose 1 mg/kg; outline: as §1
# Rattus norvegicus [12] = assay: Maximum % decrease of blood glucose (deltaBG) was observed within 4 hour after administration orally at 10 mg/kg dose to fasted adult female rats versus a control group; NS =' not significant'; assay type: functional, organism-based; set-up: dose 10 mg/kg; outline: as §1
# Rattus norvegicus [13] = assay: Maximum % decrease of blood glucose (deltaBG) was observed within 4 hour after administration orally at 0.4 mg/kg dose to fasted adult female rats versus a control group; assay type: functional; conditions: route oral; outline: as §1
# Rattus norvegicus [14] = assay: Maximum % decrease of blood glucose (deltaBG) was observed within 4 hour after administration orally at 10 mg/kg dose to fasted adult female rats versus a control group; assay type: functional; conditions: route oral; outline: as §1
# Rattus norvegicus [15] = assay: Maximum % decrease of blood glucose (deltaBG) was observed within 4 hour after administration orally at 5 mg/kg dose to fasted adult female rats versus a control group; assay type: functional; conditions: route oral; outline: as §1
# Rattus norvegicus [16] = assay: Maximum % decrease of blood glucose (deltaBG) was observed within 4 hour after administration orally at 25 mg/kg dose to fasted adult female rats versus a control group; assay type: functional; conditions: route oral; outline: as §1
# Rattus norvegicus [17] = assay: Maximum % decrease of blood glucose (deltaBG) was observed within 3 hour after administration orally at 0.1 mg/kg dose to fasted adult female rats versus a control group; NS =' not significant'; assay type: functional, organism-based; set-up: dose 0.1 mg/kg; outline: as §1
# Rattus norvegicus [18] = assay: Maximum % decrease of blood glucose (deltaBG) was observed within 3 hour after administration orally at 0.5 mg/kg dose to fasted adult female rats versus a control group; assay type: functional; conditions: route oral; outline: as §1
# Rattus norvegicus [19] = assay: Maximum % decrease of blood glucose (deltaBG) was observed within 1 hour after administration orally at 0.5 mg/kg dose to fasted adult female rats versus a control group; assay type: functional; conditions: route oral; outline: as §1
# Rattus norvegicus [20] = assay: Maximum % decrease of blood glucose (deltaBG) was observed within 2 hour after administration orally at 0.5 mg/kg dose to fasted adult female rats versus a control group; assay type: functional; conditions: route oral; outline: as §1
# Rattus norvegicus [21] = assay: Maximum % decrease of blood glucose (deltaBG) was observed within 4 hour after administration orally at 0.1 mg/kg dose to fasted adult female rats versus a control group; NS =' not significant'; assay type: functional, organism-based; set-up: dose 0.1 mg/kg; outline: as §1
# Rattus norvegicus [22] = assay: Maximum % decrease of blood glucose (deltaBG) was observed within 4 hour after administration orally at 1 mg/kg dose to fasted adult female rats versus a control group; assay type: functional; conditions: route oral; outline: as §1
# [23] = Rattus norvegicus, Blood, 4 h, read-out: ED50
smiles,measurement,setting,value
CCCCC(NC(=O)Cc1ccc(C(=O)O)c(OCC)c1)c1ccccc1N1CCCCC1 (configuration not stated),Delta BG,Rattus norvegicus [1],-24%
same,Delta BG,Rattus norvegicus [2],-45%
CCOc1cc(CC(=O)N[C@@H](CC(C)C)c2ccccc2N2CCCCC2)ccc1C(=O)O (stereo in doubt; 6al) [REPAGLINIDE],ED50,Rattus norvegicus [3],0.022 mg/kg
same,Delta BG,Rattus norvegicus [4],-19%
same,Delta BG,Rattus norvegicus [1]; 0.1 mg/kg,-44%
CCOc1cc(CC(=O)NC(CC2CCCCC2)c2ccccc2N2CCCCC2)ccc1C(=O)O (configuration not stated),Delta BG,Rattus norvegicus [1],-23%
CCC1=C(C)CN(C(=O)NCCc2ccc(S(=O)(=O)NC(=O)N[C@H]3CC[C@H](C)CC3)cc2)C1=O [GLIMEPIRIDE],ED50,Rattus norvegicus [3]; [23],0.182 mg/kg
same,Delta BG,Rattus norvegicus [5],-8%
same,Delta BG,Rattus norvegicus [6],-17%
same,Delta BG,Rattus norvegicus [7],-18%
same,Delta BG,Rattus norvegicus [8],-14%
same,Delta BG,Rattus norvegicus [1],-18%
same,Delta BG,Rattus norvegicus [9],-35%
CC(NC(=O)Cc1ccc(C(=O)O)cc1)c1cc(Cl)ccc1N1CCCCCCCC1 (configuration not stated),Delta BG,Rattus norvegicus [10],Not significant
C=C(C)C[C@H](NC(=O)Cc1ccc(C(=O)O)c(OCC)c1)c1ccccc1N1CCCCC1,Delta BG,Rattus norvegicus [1],-43%
CC(NC(=O)Cc1ccccc1C(=O)O)c1ccccc1N1CCCCC1 (configuration not stated),Delta BG,Rattus norvegicus [10],Not significant
CC1CCN(c2ccc(Cl)cc2C(=O)NCCc2ccc(C(=O)O)cc2)CC1,Delta BG,Rattus norvegicus [11],Not significant
CC(NC(=O)Cc1ccc(S(N)(=O)=O)cc1)c1ccccc1N1CCCCC1 (configuration not stated),Delta BG,Rattus norvegicus [12],Not significant
O=C(Cc1ccc(C(=O)O)cc1)N[C@@H](c1ccccc1)c1ccccc1N1CCCCC1,Delta BG,Rattus norvegicus [13],-33%
O=C(O)c1ccc(CCNC(=O)c2cc(Cl)ccc2N2CCCCCCCCCC2)cc1,Delta BG,Rattus norvegicus [11],Not significant
CC(NC(=O)Cc1ccc(C(=O)O)cc1)c1cc(Cl)ccc1N1CCCCC1 (configuration not stated),Delta BG,Rattus norvegicus [14],-36%
same,Delta BG,Rattus norvegicus [15],-18%
CC(NC(=O)Cc1ccc(C(=O)O)cc1)c1cccc(N2CCCCC2)c1 (configuration not stated),Delta BG,Rattus norvegicus [16],-15%
CC(C)C(NC(=O)Cc1ccc(C(=O)O)cc1)c1ccccc1N1CCCCC1 (configuration not stated),Delta BG,Rattus norvegicus [2],-18%
O=C(O)c1ccc(CCNC(=O)c2cc(Cl)ccc2N2CCCC2)cc1,Delta BG,Rattus norvegicus [16],-18%
CCCC(NC(=O)Cc1ccc(C(=O)O)c(OC)c1)c1ccccc1N1CCCCC1 (configuration not stated),Delta BG,Rattus norvegicus [17],Not significant
same,Delta BG,Rattus norvegicus [18],-37%
same,Delta BG,Rattus norvegicus [5],-38%
same,Delta BG,Rattus norvegicus [6],-43%
same,Delta BG,Rattus norvegicus [19],-42%
same,Delta BG,Rattus norvegicus [7],-27%
same,Delta BG,Rattus norvegicus [20],-39%
same,Delta BG,Rattus norvegicus [1],-43%
same,Delta BG,Rattus norvegicus [21],Not significant
same,Delta BG,Rattus norvegicus [2],-31%
CCCC(CCCc1ccc(C(=O)O)cc1)c1ccccc1N1CCCCC1 (configuration not stated),Delta BG,Rattus norvegicus [10],Not significant
CC(NC(=O)Cc1ccc(C(=O)O)cc1)c1ccc(N2CCCCC2)cc1 (configuration not stated),Delta BG,Rattus norvegicus [10],Not significant
CCOc1cc(CC(=O)NC(CC2CC2)c2ccccc2N2CCCCC2)ccc1C(=O)O (configuration not stated),Delta BG,Rattus norvegicus [1],-37%
CC(C)CC(NC(=O)Cc1ccc(C(=O)O)cc1)c1ccccc1N1CCCCC1 (configuration not stated),Delta BG,Rattus norvegicus [1],-30%
CC(NC(=O)Cc1ccc(C(=O)O)cc1)c1ccccc1N1CCCCC1 (configuration not stated),ED50,Rattus norvegicus [3],0.3 mg/kg
same,ED50,Rattus norvegicus [3]; [23],0.3 mg/kg
same,Delta BG,Rattus norvegicus [1],-13%
same,Delta BG,Rattus norvegicus [2],-31%
same,Delta BG,Rattus norvegicus [22],-41%
same,Delta BG,Rattus norvegicus [15],-49%
CC(NC(=O)Cc1ccc(S(=O)(=O)NC(=O)NC2CCCCC2)cc1)c1ccccc1N1CCCCC1 (configuration not stated),Delta BG,Rattus norvegicus [11],Not significant
same,Delta BG,Rattus norvegicus [15],-42%
CC(NC(=O)Cc1ccc(C(=O)O)cc1)c1cc(Cl)ccc1N1CCCCCCC1 (configuration not stated),Delta BG,Rattus norvegicus [10],Not significant
CCOc1cc(CC(=O)N[C@H](CC(C)C)c2ccccc2N2CCCCC2)ccc1C(=O)O,Delta BG,Rattus norvegicus [11],Not significant
CCN(CC)c1ccc(Cl)cc1C(=O)NCCc1ccc(C(=O)O)cc1,Delta BG,Rattus norvegicus [16],-35%
CCOc1cc(CC(=O)NC(c2ccccc2)c2ccccc2N2CCCCC2)ccc1C(=O)O (configuration not stated),Delta BG,Rattus norvegicus [1],-22%
same,Delta BG,Rattus norvegicus [2],-40%
